Source: PubChem
PolyA inhibitor: polyadenylation inhibitors in yeast reporter cells, primary screen, luminescence, S. cerevisiae; actives 0.02% (n = 300,000); activity score, % at 12 µM; S. cerevisiae SKY197-pL101 polyadenylation reporter, beta-gal luminescence; efflux-impaired pdr1/pdr3 knockout yeast; score 100 = 6 SD above DMSO; AID 1875, 2009;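 active = lowest replicate activity score at least 50, where 100 means six control SD above control mean; inconclusive = lowest score under 50 but half or more replicates reach 50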;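 also: yeast exposed to compound for 9 h at 30 °C; higher score means more reporter readthrough which indicates perturbed polyadenylation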
Hsp70 act: Hsp70 transcriptional activators, primary screen, cell-based, HeLa, Hsp70 promoter luciferase, luminescence, 10 µM | activation, % at 10 µM | actives 0.04% (n = 200,000) | HeLa Hsp70 promoter luciferase reporter; scaled: vehicle 0, proteasome-inhibitor control 100% | AID 1203, 2008;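 active = activation above the mean across all tested compounds plus 3 SD, cutoff set per campaign, cut at about 5.5% in these data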;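 also: 100% = MG132 at 30 µM as the positive control and 0% = DMSO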
AHR activator: AHR activators, primary screen, cell-based, luminescence, luciferase reporter, human | actives 2.5% (n = 320,000) | AHR-responsive luciferase reporter cells | Aryl hydrocarbon receptor (Homo sapiens), P35869 | activation, % at 5 µM | AID 2796, 2010; in the data active = activation above about 47%;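 also: 0% = vehicle wells and 100% = reference agonist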
STAT3 act: IL-6 driven STAT3 reporter potentiators, primary screen, U3A cells, luciferase, luminescence, MLSCN library; IL-6 STAT3-luciferase reporter; 100% = signal with IL-6 EC80 alone; activation (% of control), % at 5.6 µM; actives 0.91% (n = 190,000); AID 871, 2007;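 active = activation above the screen-wide mean of compound activation plus 3 SD, cut at about 130% in these data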;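 also: 0% = background luminescence of wells with medium and substrate only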
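Test system: human U3A cells carrying STAT3-luciferase construct; control set: IL-6-only wells as 100% reference; timing: compound pre-incubation 1 h before IL-6, then 6 h stimulation at 37 °C; also added: IL-6 stimulus at 33 ng/mL final; evaluation: % activation versus median of IL-6-stimulated wells; detection: reporter luminescence signal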
HSF1 inh: HSF1 inhibitors in luciferase reporter cells, primary screen, cell-based, NIH3T3, luminescence; activity change, negative = inhibition, % at 7.5 µM (by protocol); NIH3T3-HGL HSE-luciferase, MG132-induced, luminescence 8 h; active compounds read low; actives 0.77% (n = 300,000);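 active = more than half of replicate wells show activity change below -50%, luminescence cut by over half; inconclusive = some wells, but at most half, below -50%; inactive = no replicate well below -50%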;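 also: luciferase reports HSF-1 transcriptional activity via heat shock element; 0% = median of DMSO wells and -100% = zero luminescence signal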
PERK inhibitor: block of dimerizer-induced PERK translation repression, primary screen, PERK inhibitor project, CHO PERK-DD cells, SEAP luminescence, HTS; AID 1416, 2008; actives 0.17% (n = 220,000); inhibition, % at 5.6 µM; CHO PERK-DD fusion, SEAP luminescence translation reporter; Eukaryotic translation initiation factor 2-alpha kinase 3 (Homo sapiens), Q9NZJ5;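 active = inhibition above the mean inhibition of all tested compounds plus 3 SD, set separately per screening campaign, cut at about 2.9% in these data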;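 also: PERK kinase domain activated by AP20187 dimerizer at 100 nM; 0% = DMSO with dimerizer and 100% = rapamycin at 8.4 µM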
Target sequence (Q9NZJ5 whole entry, looked up, the tested form may be a part): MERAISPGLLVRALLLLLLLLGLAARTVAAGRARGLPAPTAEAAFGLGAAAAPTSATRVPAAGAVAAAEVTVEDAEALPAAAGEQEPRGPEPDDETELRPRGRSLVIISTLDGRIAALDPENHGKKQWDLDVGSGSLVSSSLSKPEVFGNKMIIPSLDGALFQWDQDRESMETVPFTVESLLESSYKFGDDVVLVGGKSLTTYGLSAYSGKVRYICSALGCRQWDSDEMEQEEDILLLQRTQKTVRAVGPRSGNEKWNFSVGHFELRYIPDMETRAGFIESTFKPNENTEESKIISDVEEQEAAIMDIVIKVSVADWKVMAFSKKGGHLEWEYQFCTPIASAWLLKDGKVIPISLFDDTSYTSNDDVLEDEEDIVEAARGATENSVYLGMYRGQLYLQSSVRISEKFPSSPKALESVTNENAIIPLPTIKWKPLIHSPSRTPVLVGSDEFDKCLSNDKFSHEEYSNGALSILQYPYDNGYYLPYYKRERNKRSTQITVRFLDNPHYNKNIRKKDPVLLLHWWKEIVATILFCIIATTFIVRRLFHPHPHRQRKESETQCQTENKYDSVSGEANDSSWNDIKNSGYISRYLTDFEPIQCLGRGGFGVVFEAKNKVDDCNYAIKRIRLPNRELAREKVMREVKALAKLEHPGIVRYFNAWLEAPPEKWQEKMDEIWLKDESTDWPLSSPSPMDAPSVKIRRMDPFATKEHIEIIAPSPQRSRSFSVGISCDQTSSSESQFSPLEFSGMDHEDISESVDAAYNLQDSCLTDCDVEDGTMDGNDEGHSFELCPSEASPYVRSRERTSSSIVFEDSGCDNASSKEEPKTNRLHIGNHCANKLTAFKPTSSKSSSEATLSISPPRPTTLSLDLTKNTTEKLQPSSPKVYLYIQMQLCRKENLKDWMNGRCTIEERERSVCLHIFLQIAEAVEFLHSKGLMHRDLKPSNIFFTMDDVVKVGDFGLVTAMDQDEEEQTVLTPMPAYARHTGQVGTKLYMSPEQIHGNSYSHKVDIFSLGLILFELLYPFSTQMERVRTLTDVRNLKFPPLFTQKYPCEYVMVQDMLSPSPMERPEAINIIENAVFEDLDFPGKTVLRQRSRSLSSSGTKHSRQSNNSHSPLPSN
* hit, by the source's call; ? = inconclusive; · = not tested or not shown. Most compounds without a hit are left out; they make up all but 3.6% or so of the library.

SMILES	PolyA inhibitor	Hsp70 act	AHR activator	STAT3 act	HSF1 inh	PERK inhibitor
Cc1ccccc1-n1c(O)c(C=Nc2ccc(N(C)C)cc2)c(=O)[nH]c1=O	-12	0	61*	91	21	-1
O=c1[nH]c(=S)[nH]c(O)c1N=Nc1ccc2c(c1)OCCO2	-4	·	16	·	46	0
COc1ccc2nc(/N=C/c3c(O)n(-c4cccc(Cl)c4)c(=O)[nH]c3=O)sc2c1	2	0	18	113	5	2.9*
O=c1c2cc(Br)ccc2[nH]c(=S)n1-c1ccccc1	-15	0	50*	106	-8	0
COc1ccc(CCNC2CCCCC2)cc1	20	0	1	98	-4	0
CN1CCc2nc3sc(C(=O)NC4CC4)c(N)c3cc2C1	1	0	55*	89	6	0
CCN(CC)C(=O)c1ccc(NC(=O)Nc2ccccc2F)cc1	-18	0	-7	32	-64*	1
C=COCCn1c(C)c(C(C)=O)c2cc(O)ccc21	7	0	16	91	8	0
O=C1NC2C(O)C(O)C(O)C(O)C2c2cc3c(c(O)c21)OCO3 (centres undefined)	·	·	·	·	89*	·
CCC(N)Cc1c[nH]c2ccccc12 (centres undefined)	-7	·	·	·	-4	1
Cc1cccc(-n2c(O)c(/C=C3/C(c4ccccc4)=Nc4ccccc43)c(=O)[nH]c2=O)c1	20	·	76*	·	-2	1
COc1ccc(C2=CC(c3ccc(OC)c(OC)c3)c3c(c4ccccc4oc3=O)O2)cc1OC (centres undefined)	7	·	4	·	-56*	0
C=C1C(O)[C@@H]2O[C@]3(CC[C@H](/C=C/C(C)[C@@H]4CC(C)=CC5(O[C@H](C[C@@](C)(O)C(=O)O)CCC5O)O4)O3)CC[C@H]2O[C@@H]1C(O)CC(C)[C@H]1OC2(CCCCO2)CCC1C (some centres undefined)	·	·	-9	·	·	·
O=c1[nH]c(O)c(N=Nc2ccc3c(c2)OCCO3)c(=O)[nH]1	14	-1	10	37	-62*	1
N#C/C=C/C#N	·	·	-1	·	·	·
CC(C)C/C(=N/O)c1c[nH]c2ccccc12	-9	0	16	134*	-14	-1
O=c1[nH]c(=O)n(Cc2ccccc2)c(O)c1C=NCCN1CCNCC1	14	0	2	96	-85*	1
NN=C(N)N	·	·	53*	·	·	·
Cn1cccc1/C=C1/C(=O)NC(=O)N(Cc2ccccc2)C1=O	2	0	2	135*	0	0
COC(=O)C1=C(C(=O)OC)C2OC1c1cc3ccccc3cc12	·	·	·	·	59*	·
CC1=NN(c2ccccc2)C(=O)C1/C=C1/C(=O)NC(=O)N(c2cc(C)cc(C)c2)C1=O (centres undefined)	14	0	9	144*	-4	0
O=c1[nH]c(=S)n(C2CC2)c(O)c1/C=N/Nc1ccccc1	-17	0	21	98	12	1
C[C@]12CCC3C(CC[C@H]4C[C@@H](O)CC[C@]34C)C1C/C(=N/O)[C@@H]2O (some centres undefined)	·	·	0	·	·	·
Cn1ncnc2c(=O)n(C)c(=O)nc1-2	10	·	-7	·	-95*	·
COc1cc(/C=C/c2nc3ccccc3c(=O)n2-c2ccccc2O)ccc1O	13	·	21	·	17	·
SMILES	PolyA inhibitor	Hsp70 act	AHR activator	STAT3 act	HSF1 inh	PERK inhibitor
CC1=NN(c2ccccc2)C(=O)/C1=C/c1c(O)[nH]c(=S)[nH]c1=O	?	0	16	146*	-6	0
O=[N+]([O-])c1ccc(NCc2ccccc2)c2nonc12	-21	0	2	95	1	0
CNC(=S)N(C)CCc1cc2c(c(OC)c1/C=C1/C(=O)NC(=O)N(C)C1=O)OCO2	29	·	1	·	-1	2
Cc1ncc2n1-c1ccc(Cl)cc1C(c1ccccc1F)=NC2	·	·	-2	·	·	·
O=[N+]([O-])c1oc2ccc3ccccc3c2c1CCO	·	·	·	·	-6	·
COC12CCC3(CC1C(C)(O)C(C)(C)C)[C@H]1Cc4ccc(O)c5c4[C@@]3(CCN1CC1CC1)C2O5 (some centres undefined)	·	·	-1	·	·	·
O=C(c1ccc(Cl)cc1)C1CCCN(Cc2ccc3c(c2)OCCO3)C1 (centres undefined)	-36	0	-1	101	-60*	0
CC(=O)OC1(c2ccccc2)CCN(C)C2CCCCC21 (centres undefined)	-9	0	1	98	-52*	0
CN1CCc2nc(SCC(=O)OC(C)(C)C)c(C#N)cc2C1	-2	·	6	·	20	·
CC[C@H](C)[C@@H]1O[C@@]2(C=CC1C)CC1C[C@@H](CC=C(C)C(O[C@H]3CC(OC)C(O[C@H]4CC(OC)C(O)C(C)O4)C(C)O3)C(C)C=CC=C3CO[C@@H]4C(O)C(C)=C[C@@H](C(=O)O1)[C@]34O)O2 (some centres undefined)	·	·	-1	·	·	·
CCN(CC)C(=O)c1ccc(NC(=O)CCCSc2ccccc2)cc1	4	0	-1	106	-3	0
Oc1ccc2c3c1OC1c4oc5ccccc5c4C[C@@]4(O)[C@@H](C2)N(CC2CC2)CC[C@]314 (some centres undefined)	·	·	2	·	·	·
CC(=O)c1c(C)n(CCCOC(C)C)c2ccc(O)cc12	6	0	11	90	-56*	-1
O=[N+]([O-])c1ccc(NCc2ccc(Cl)cc2)c2ccncc12	-19	·	65*	·	11	·
O=c1[nH]c(=S)[nH]c(O)c1N=Nc1ccc2c(c1)OCO2	-14	0	75*	96	-4	1
Cn1cccc1/C=C1\C(=O)NC(=O)N(Cc2ccccc2)C1=O	9	·	3	·	-6	1
CC1=NN(c2ccccc2)C(=O)C1/C=C1/C(=O)NC(=O)N(c2cccc(C)c2)C1=O (centres undefined)	·	1	·	150*	·	0
CCCCCn1c(=O)c(C(=O)Nc2ccccc2N)c(O)c2ccccc21	11	·	16	·	3	·
COc1ccc(-n2c(C)nc3cc(C(=O)N4CCC5(CC4)OCCO5)ccc32)cc1	-5	0	1	106	3	0
O=c1[nH]c(=S)n(C2CC2)c(O)c1/C=N/Nc1cccc2ccccc12	-11	0	76*	132	2	1
CC(=O)O[C@H]1CC[C@@]2(C)C(=CC(=O)C3C2CC[C@@]2(C)C3C[C@H](OC(C)=O)[C@@H]2OC(C)=O)C1 (some centres undefined)	·	·	1	·	·	·
